Screening data from PubChem.
Mcl1 Bid PPI = disrupts binding of human Mcl-1 to Bid peptide. 220,000 tested, 0.97% active. Q07820. TR-FRET Mcl-1/Bid-Dy647 peptide binding, 1536-well. AID 1021. inhibition, % at 21.7 µM;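 active = compounds that cut the binding signal by more than half at the single screening dose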;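 also: His-tagged Mcl-1 with europium anti-His antibody binding Bid BH3 peptide; 0% = Mcl-1 plus peptide wells and 100% = peptide-only wells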
Target sequence (Q07820 whole entry, looked up): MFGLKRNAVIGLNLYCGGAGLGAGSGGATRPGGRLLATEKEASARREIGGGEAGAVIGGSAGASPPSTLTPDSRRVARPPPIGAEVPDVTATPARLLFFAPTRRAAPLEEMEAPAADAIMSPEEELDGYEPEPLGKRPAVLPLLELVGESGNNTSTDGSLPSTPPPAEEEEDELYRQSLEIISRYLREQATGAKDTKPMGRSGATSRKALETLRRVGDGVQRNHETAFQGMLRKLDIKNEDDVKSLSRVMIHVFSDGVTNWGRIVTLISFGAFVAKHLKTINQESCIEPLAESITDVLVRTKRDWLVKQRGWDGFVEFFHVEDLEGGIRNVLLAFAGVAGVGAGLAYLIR
Bim-Mcl-1 = disrupts Bim peptide binding to human Mcl-1; Bead-based flow cytometry, Bim peptide-Mcl-1 binding; AID 1009; Q07820; inhibition, % at 10 µM; 190,000 tested, 0.1% active; in the data active = inhibition above about 40%;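 also: 0% = no compound tracer wells and 100% = peptide blocker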
EBV gp42 block = EBV gp42 inhibition; AID 1085; Fluorescence polarization binding assay, mP read-out; Q1HVG2; 220,000 tested, 0.42% active; inhibition, % (tested at 21.74 µM); in the data active = inhibition above about 50%
MCL1 BIM primary = MCL1-BIM-BH3 interaction inhibition (human); GST-MCL1 / FITC-Bim-BH3 fluorescence polarization; Q07820; 320,000 tested, 0.68% active; AID 2057; inhibition, % at 10.9 µM;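 active = inhibition above the mean inhibition of all tested compounds plus 3 SD, set per campaign, cut at about 40% in these data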;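 also: 0% = DMSO wells and 100% = unlabeled Bim-BH3 peptide control; higher means more loss of mP so more displacement of Bim peptide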
RBBP9 inhibitor = human RBBP9 hydrolase inhibition | recombinant RBBP9, FP-Rh probe fluorescence polarization | inhibition, % at 7.94 µM | 220,000 tested, 0.2% active;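 active = inhibition above the campaign mean of all tested compounds plus 3 SD, cut at about 14% in these data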;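 also: plate controls were DMSO wells with RBBP9 for no effect and wells lacking RBBP9 protein for full effect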
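Test system: recombinant human RBBP9; Timing: 30 min then 45 min, 25 °C; Detection: fluorescence polarization; Control set: RBBP9 with DMSO as uninhibited control, no-protein wells as full inhibition; Compound dosing: one concentration, 7.94 µM nominal, 0.794% DMSO; Probe or stimulus: FP-Rh activity-based probe, 375 nM before mixing.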
Mcl1 Noxa PPI = disrupts binding of human Mcl-1 to Noxa peptide; Q07820; TR-FRET Mcl-1/Noxa peptide binding, 2 h; inhibition, % at 21.7 µM; 220,000 tested, 1.5% active;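 active = compounds that cut the protein-peptide binding signal by more than 50% relative to plate controls in a single-dose test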;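 also: His-tagged Mcl-1 with rhodamine Noxa BH3 peptide and terbium anti-His antibody; 0% = Mcl-1 plus Noxa peptide wells and 100% = peptide-only wells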
BCLXL inh confirm = Bcl-xL (human) inhibition, MCL1 counter-screen confirmation. shares compounds with MCL1 BIM primary. GST-Bcl-xL / FITC-Bim BH3 peptide FP binding. inhibition, % at 10.9 µM. 1,700 tested, 54% active;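 active = inhibition above a cutoff equal to the mean inhibition of all tested compounds plus 3 SD, cut at about 30% in these data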;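 also: 0% = DMSO wells and 100% = unlabeled Bim BH3 control peptide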
Target sequence (Q07817 whole entry, looked up): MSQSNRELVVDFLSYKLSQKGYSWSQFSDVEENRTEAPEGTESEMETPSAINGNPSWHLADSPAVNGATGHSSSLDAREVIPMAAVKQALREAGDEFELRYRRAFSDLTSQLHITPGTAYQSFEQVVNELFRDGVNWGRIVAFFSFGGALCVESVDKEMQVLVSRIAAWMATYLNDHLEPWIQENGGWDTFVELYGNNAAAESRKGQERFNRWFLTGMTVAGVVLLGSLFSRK
MCL1 BIM confirm = confirmation of human MCL1 and BIM-BH3 interaction inhibitors | shares compounds with MCL1 BIM primary | GST-MCL1 / FITC-Bim-BH3 fluorescence polarization | inhibition, % at 10.9 µM | 1,700 tested, 61% active;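 active = inhibition above the average of all tested compounds plus 3 SD, cut at about 40% in these data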;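 also: 0% = DMSO wells and 100% = unlabeled Bim-BH3 control peptide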
* = called active by the depositor; / = no result given; + = active, no number. An excerpt weighted towards active compounds, which were near 2.2% of everything screened.

SMILES | Mcl1 Bid PPI | Bim-Mcl-1 | EBV gp42 block | MCL1 BIM primary | RBBP9 inhibitor | Mcl1 Noxa PPI | BCLXL inh confirm | MCL1 BIM confirm
O=C(O)CN1C(=O)/C(=C\c2cc([N+](=O)[O-])ccc2OCc2ccccc2Cl)SC1=S | / | / | / | 51* | / | / | 22 | 47*
O=C(C[n+]1cc(Br)cc2ccccc21)c1ccc(Cl)cc1 | / | / | / | 86* | / | / | 23 | 35
Cn1c(CC(=O)Nc2ccccc2)cc2ccccc21 | / | / | / | 4 | / | / | / | /
O=C1CCN(Cc2ccc(O)cc2)CCN1CCO | / | / | / | 9 | / | / | / | /
CCOc1cc(CNc2ccc3[nH]c(=O)[nH]c3c2)ccc1OCC(=O)NC(C)(C)C | -11 | 3 | -17 | 22 | 1 | 44 | / | /
CCCCC1=CC2=C(c3ccco3)C(=O)C(C)(OC(=O)c3ccc(OC)cc3)C(=O)C2=CN1CCN1CCOCC1 (configuration not stated) | -102 | / | -1 | 93* | / | 36 | 14 | 16
CCOC(=O)C(C#N)=C1CCN(Cc2ccccc2)CC1 | / | / | / | 60* | / | / | 36* | 36
Cc1cc(C)cc(OCC(=O)Nc2ccccc2C(=O)N2CCOCC2)c1 | / | / | / | 1 | / | / | / | /
O=C1NC(=S)N/C1=C/c1ccc2ccccc2c1 | / | / | / | 9 | / | / | / | /
COCCN1C(=O)Cc2c1nc(N)c1c(N)nc(N3CCN(c4ccc(F)cc4)CC3)c(C#N)c21 | -6 | 0 | -19 | 42* | -1 | 61* | 7 | 17
Cc1ccc(-c2ccc(/C=C(\C#N)C(=O)Nc3cc(C)nn3-c3ccccc3)o2)cc1 | 64* | -3 | 120* | + | -4 | / | + | +
COc1cc2c(cc1OC)CN(c1ccc(-c3ccccc3OC)nn1)CC2 | -17 | 0 | -5 | 65* | -12 | -4 | 22 | 17
O=C(Nc1ccc2c(c1)nc1n2CCN(C2CCCCC2)C1)NC1CCCCC1 | -25 | -5 | 83* | 67* | -1 | 41 | 44* | 54*
NS(=O)(=O)c1ccc(N=Nc2c[nH]c(=O)c(O)c2)cc1 | -281 | / | -9 | 163* | -9 | 19 | 169* | 195*
O=C(CSc1nnc(NC(=O)C2CC2)s1)Nc1ccc(F)cc1F | / | / | / | -5 | / | / | / | /
COCCNC(=O)c1cc2nc3c(c(C(F)(F)F)n2n1)CCc1ccccc1-3 | -7 | 0 | -13 | 49* | -2 | -1 | 4 | 8
O=C1CNC(=S)N1C(CO)c1ccccc1 (configuration not stated) | / | / | / | 4 | / | / | / | /
COc1ccc(/C=N/NC(=O)CCOc2ccccc2C)cc1OC | -20 | -5 | -17 | 5 | -8 | 5 | / | /
C/C(N)=C(/C#N)C(=O)CSc1nnc(NC(C)C)s1 | -45 | 0 | 19 | 51* | -2 | 48 | 26 | 78*
O=C(NCc1ccc(F)cc1)c1cc2c(cc1Cl)N1CCCCCC1=NS2(=O)=O | / | / | / | -21 | / | / | / | /
Cc1cc(C)n(CC(=O)NC2CCCc3c2cnn3-c2ccc(C)c(C)c2)n1 (configuration not stated) | / | / | / | -4 | / | / | / | /
C/C=C/C=C/[C@H]1Cc2cc(O)cc(O)c2O1 | -146 | / | 54* | 67* | / | 56* | 57* | 83*
Cc1ccc2[nH]c3c(c2c1)CN(C(=O)CN(C)CC1OCCO1)CC3 | -38 | -8 | 8 | 61* | -9 | 0 | 9 | 11
Cn1c(=O)c2c(nc(CN3CCN(Cc4ccccc4)CC3)n2Cc2ccccc2)n(C)c1=O | -12 | 0 | -3 | / | -6 | 13 | / | /
O=C(CCn1nc(-c2ccc(Cl)cc2)c2ccccc2c1=O)Nc1cccnc1 | 3 | 1 | -9 | 8 | 4 | 15 | / | /
SMILES | Mcl1 Bid PPI | Bim-Mcl-1 | EBV gp42 block | MCL1 BIM primary | RBBP9 inhibitor | Mcl1 Noxa PPI | BCLXL inh confirm | MCL1 BIM confirm
COc1ccc(N2CC(C(=O)N3CCN(c4ccccc4)CC3)CC2=O)cc1 (configuration not stated) | / | / | / | 2 | / | / | / | /
Brc1ccccc1OCCN1CCOCC1 | / | / | / | -1 | / | / | / | /
O=C1NC(=Nc2ccccc2)S/C1=C\c1ccccc1 | / | / | / | -6 | / | / | / | /
CN(C)Cc1c(O)ccc2cc(-c3nc4ccccc4n3C)c(=O)oc12 | / | / | / | 64* | / | / | 27 | 33
N#CC1=C(N)Oc2cc(N)ccc2C1c1ccc(F)cc1 (configuration not stated) | -17 | -4 | -8 | 5 | -12 | 0 | / | /
O=C(NCc1cccnc1)c1ccc(NC(=O)c2ccc([N+](=O)[O-])cc2)cc1 | / | / | / | 6 | / | / | / | /
O=C(O)Cc1c[nH]c2cccc(O)c12 | 23 | 0 | -9 | 45* | -2 | 81* | 15 | 32
CCOC(=O)c1ccc(NC(=O)[C@@H](NC(N)=O)C(C)C)cc1 | -37 | / | -13 | 120* | -4 | -4 | 0 | -2
CN1CC=C2C(C#N)=C(N)C(C#N)(C#N)[C@H](c3cccs3)[C@H]2C1 | -14 | / | 36 | 118* | 8 | 11 | 63* | 71*
COC(=O)CN1C(=O)N/C(=C/c2ccc(C)o2)C1=O | -26 | -3 | -12 | 26 | -3 | 33 | / | /
S=c1nc(-c2cccc(Cl)c2)[nH][nH]1 | -28 | -5 | -12 | 9 | -10 | 35 | / | /
CCOC(=O)c1ccc(NC(=O)CSc2nc(C)cc(=O)[nH]2)cc1 | -4 | -1 | 24 | 41* | -9 | 85* | 23 | 51*
CN1C=CC2=C(C#N)C(N)C(C#N)(C#N)[C@H](c3ccccc3)[C@H]2C1 (some centres not stated) | -23 | -5 | 9 | 92* | -8 | -17 | 31* | 31
CCOC(=O)c1c(=O)n(O)c2ccc(OC)cc2[n+]1[O-] | 36 | -4 | 69* | 188* | 1 | 11 | 45* | 60*
O=S(=O)(NNc1ccc(F)cc1F)c1cccc(Cl)c1 | / | / | / | 22 | / | / | / | /
Cc1ccc(-c2c3c([nH]c(=S)c2C#N)CCCC3)o1 | -26 | 2 | -6 | 43* | -7 | 74* | 25 | 20
CC(C)CNC(=O)COC(=O)c1c2c(nc3ccccc13)/C(=C/c1cccs1)CC2 | -63 | -1 | 8 | -2 | -5 | 8 | / | /
CNc1ccccc(C(=O)/C=C/c2ccccc2OC)c1=O | -99 | 3 | 5 | 41* | -5 | 63* | 29 | 62*
